Test results reported in paper PMC10443532 (ACS Chemical Biology, 2023).

Biological target: T1, recombinant mouse Nape-pld (Mus musculus, UniProt Q8BH82)
T1 sequence (Q8BH82 1-396): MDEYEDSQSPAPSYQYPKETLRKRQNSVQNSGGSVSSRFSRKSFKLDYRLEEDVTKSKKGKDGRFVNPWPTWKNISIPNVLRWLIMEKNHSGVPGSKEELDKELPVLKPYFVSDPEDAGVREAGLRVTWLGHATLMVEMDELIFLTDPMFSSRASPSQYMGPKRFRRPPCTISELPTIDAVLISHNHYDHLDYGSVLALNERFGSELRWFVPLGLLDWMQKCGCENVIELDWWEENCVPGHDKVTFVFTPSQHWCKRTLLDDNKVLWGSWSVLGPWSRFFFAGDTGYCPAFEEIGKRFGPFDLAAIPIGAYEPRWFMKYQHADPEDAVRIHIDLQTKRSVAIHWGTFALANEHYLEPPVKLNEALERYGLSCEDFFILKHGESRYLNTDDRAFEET
Assay: VU534 competition assays with compounds known to bind Nape-pld
Format: biochemical
Conditions: for Effect on Nape-pld activity (compound alone): in presence of 0.4% NOG, 100 μM PE, 1 mM DCA
How it was run: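 Enzyme (final 0.4 μg, 50 mM Tris, 0.4% N-octylglucoside) was preincubated with vehicle or a competitor for 30 min: dioleoyl-PE 100 μM, deoxycholic acid 1 mM, bithionol 3 μM or LEI-401 30 μM. Alternatively, 15 μM of an analog was used for 5 min. Graded test compound followed for 60 min, then flame-NAPE (0.5 μM) plus N-oleoyl-PE (9.5 μM). The 5-min fluorescence change was normalized to vehicle, 0 μM.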

SMILES	Effect on Nape-pld activity (compound alone)	Effect on ability of 5 μM VU534 to activate Nape-pld (graded concentrations of LEI-401 or VU233, flame-NAPE (Figure S5))
C[C@H](CCC(=O)O)[C@H]1CC[C@H]2[C@@H]3CC[C@@H]4C[C@H](O)CC[C@]4(C)[C@H]3C[C@H](O)[C@]12C [DCA, deoxycholic acid]	slight, but nonsignificant trend for inhibition	–
O=C(NCC1CC1)c1cc(N2CC[C@H](O)C2)nc(N2CCC[C@@H](c3ccccc3)C2)n1 [LEI-401]	–	reduced the ability of 5 μM VU534 to activate Nape-pld in a concentration-dependent manner
CCCCCCCC/C=C\CCCCCCCC(=O)OC[C@H](COP(=O)(O)OCCN)OC(=O)CCCCCCC/C=C\CCCCCCCC [PE, dioleoylphosphatidylethanolamine]	slight, but nonsignificant trend for inhibition	–
